Source: ChEMBL document CHEMBL1130137, “Substituted (pyridylmethoxy)naphthalenes as potent and orally active 5-lipoxygenase inhibitors; synthesis, biological profile, and pharmacokinetics of L-739,010” (J Med Chem, 1997)
Each block holds one molecule with its values, some of them ahead of it.

Assays:
[1] = Plasma half-life in rats in the presence of PEG 400/water(3:1); type: ADME, organism-based; details: rat
Rattus norvegicus [2] = experiment: compound was tested for inhibition of ovalbumin- induced dyspnea in inbred hyperreactive rats at 0.5 mg/kg; type: functional
Homo sapiens [3] = species: Homo sapiens; experiment: Compound was evaluated for production of leukotriene B4 in Ca+2 -ionophore -activated human polymorphonuclear (HPMN) leukocytes.; type: functional
Summary of the method: (§1)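 LTB4 generation triggered by Ca2+ ionophore A23187 in human peripheral blood polymorphonuclear leukocytes or in human whole blood; inhibitor potency expressed as IC50 (nM).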

Ovis aries = experiment: Compound was tested for inhibition of Ascaris -induced bronchoconstriction in sheep at 2.5 ug/kg intravenous administration; type: functional
Summary of the method: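 Conscious allergic sheep (n = 4) received an iv bolus of 0.2 mg/kg and then a constant iv infusion of 2.5 µg/kg/min before Ascaris antigen challenge. Percent inhibition was scored separately for the early-phase and late-phase bronchoconstriction.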

Rattus norvegicus [4] = species: Rattus norvegicus; experiment: Inhibition of LTB4 levels in rat pleural exudates; type: functional
Summary of the method: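 Rat pleurisy: carrageenan injected into the pleural cavity, followed 16-20 h later by ionophore A23187; LTB4 measured in pleural exudate 6 h after oral dosing; ED50 derived.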

Canis familiaris [5] = experiment: Ex Vivo generation of LTB4 by whole blood stimulated with calcium ionophore A-23187 in anesthetized dogs; type: functional, Canis lupus familiaris
Summary of the method: (§2)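 Anesthetized dogs receiving iv infusion (µg/kg/min, dose-ranging). Baseline urinary LTE4 excretion measured over 5-7 h after infusion start; ex vivo LTB4 generation by whole blood stimulated with calcium ionophore A23187. ED50 in µg/kg/min.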

[6] = molecular target: T1, Polyunsaturated fatty acid 5-lipoxygenase (Homo sapiens, UniProt P09917); experiment: Inhibition of oxidation of arachidonic acid by human 5-Lipoxygenase using spectrophotometric assay; type: functional
T1 sequence (P09917 whole entry): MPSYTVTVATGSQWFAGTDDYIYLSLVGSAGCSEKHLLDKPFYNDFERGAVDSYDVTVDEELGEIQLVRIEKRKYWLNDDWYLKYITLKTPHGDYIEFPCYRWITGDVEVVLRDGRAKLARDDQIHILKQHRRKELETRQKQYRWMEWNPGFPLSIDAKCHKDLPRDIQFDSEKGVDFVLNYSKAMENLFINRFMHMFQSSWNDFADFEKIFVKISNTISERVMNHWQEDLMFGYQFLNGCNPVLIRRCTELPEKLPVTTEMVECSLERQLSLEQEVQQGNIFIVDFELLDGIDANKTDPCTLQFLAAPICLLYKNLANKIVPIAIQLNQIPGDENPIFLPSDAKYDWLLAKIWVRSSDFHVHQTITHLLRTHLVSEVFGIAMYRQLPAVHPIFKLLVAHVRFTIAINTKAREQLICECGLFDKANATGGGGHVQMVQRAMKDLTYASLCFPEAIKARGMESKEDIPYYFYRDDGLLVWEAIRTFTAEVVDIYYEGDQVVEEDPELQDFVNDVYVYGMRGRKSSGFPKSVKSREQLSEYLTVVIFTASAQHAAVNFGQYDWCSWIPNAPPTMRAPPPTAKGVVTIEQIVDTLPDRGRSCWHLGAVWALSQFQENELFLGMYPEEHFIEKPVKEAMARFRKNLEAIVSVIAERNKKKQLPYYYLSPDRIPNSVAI
Summary of the method: (§3)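 Soluble extracts of Sf9 insect cells overexpressing human 5-LO; arachidonic acid oxidation followed spectrophotometrically as 5-H(P)ETE production; IC50 values.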

[7] = Compound was tested for inhibition of Ascaris -induced bronchoconstriction in squirrel monkeys; type: functional
Homo sapiens [8] = species: Homo sapiens; experiment: Compound was evaluated for production of leukotriene B4 in human whole blood (HWB) activated with ionophore A-23187.; type: functional; summary of the method: as §1
[9] = Plasma half-life in dogs in the presence of PEG 400/water(3:1); type: ADME, organism-based, Canis lupus familiaris; details: dog
Summary of the method: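 Dog PK: free base given iv in PEG-400/water (3:1); plasma levels followed and half-life estimated from the intravenous administration.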

Canis familiaris [10] = species: Canis familiaris; experiment: Inhibition of urinary LTE4 levels in dogs; type: functional, Canis lupus familiaris, Urine; summary of the method: as §2
[11] = molecular target: T1, Polyunsaturated fatty acid 5-lipoxygenase; experiment: Compound was evaluated for the potency to inhibit oxidation of arachidonic acid by human recombinant 5-Lipoxygenase using a spectrophotometric assay; type: functional; summary of the method: as §3
[12] = Maximum concentration of unchanged drug in rat plasma in the period 0-24 hr after dosing; type: ADME, organism-based
Summary of the method: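 Rats dosed orally as HCl salt in 0.5% methocel suspension (10 mL/kg); jugular blood drawn before dosing and 0.5, 1, 2, 4, 6, 8, 10, 24 h after. Plasma deproteinized with equal volume acetonitrile; parent drug measured by reverse-phase HPLC peak area against standard curves from spiked rat plasma.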

[13] = Bioavailability in rat (Sprague-Dawley) (male); type: ADME, organism-based; details: in vivo
Summary of the method: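 Oral dosing as HCl salt in 0.5% methocel suspension at 20 mg/kg (10 mL/kg); iv dosing of free base in PEG-400/water (3:1) at 5 mg/kg into jugular vein. Serial jugular blood to 24 h; plasma protein precipitated with acetonitrile, parent quantified by reverse-phase HPLC against spiked-plasma standards. F = (AUCpo × dose_iv)/(AUCiv × dose_po) × 100, over 0-24 h.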

SMILES: N#Cc1cc(-c2ccoc2)c2ccc(OCc3cccc(C4(O)CC5COC(C4)O5)n3)cc2c1 (stereo not given)
- half-life [1]: 5 h
- inhibition in vivo at 0.5 mg/kg (Rattus norvegicus [2]): 60%
- IC50 (Homo sapiens [3]): 0.0016 µM
- inhibition in vivo at 0.0025 mg/kg (Ovis aries): 50%
- ED50 (Rattus norvegicus [4]): 0.3 mg/kg
- ED50 (Canis familiaris [5]): 0.45 µg/min/kg
- IC50 [6]: 0.02 µM
- Inhibition [7]: 53%
- IC50 (Homo sapiens [8]): 0.042 µM
- half-life [9]: 16 h
- ED50 (Canis familiaris [10]): 0.23 µg/min/kg

SMILES: N#Cc1cc(-c2ccoc2)c2ccc(OCc3cncc(C4(O)CCOCC4)c3)cc2c1
- IC50 (Homo sapiens [3]): 0.01 µM
- IC50 [6]: 0.1 µM
- IC50 (Homo sapiens [8]): 0.1 µM

SMILES: N#Cc1cc(-c2ccoc2)c2ccc(OCc3csc(C4(O)CCOCC4)n3)cc2c1
- IC50 (Homo sapiens [3]): 0.009 µM
- IC50 [6]: 0.16 µM
- IC50 (Homo sapiens [8]): 0.3 µM

SMILES: N#Cc1cc(-c2ccoc2)c2ccc(OCc3cccc(C4(O)CCOCC4)n3)cc2c1
- IC50 (Homo sapiens [3]): 0.0006 µM
- IC50 (Homo sapiens [8]): 0.03 µM
- IC50 [11]: 0.015 µM

SMILES: N#Cc1cc(-c2ccoc2)c2ccc(OCc3cccc(C4(O)CCOCC4)c3)cc2c1
- Cmax [12]: 1 µM
- bioavailability [13]: < 5%

SMILES: N#Cc1cc(-c2ccoc2)c2ccc(OCc3cc(C4(O)CCOCC4)ccn3)cc2c1
- IC50 (Homo sapiens [3]): 0.0035 µM
- IC50 [6]: 0.07 µM
- IC50 (Homo sapiens [8]): 0.05 µM

SMILES: CC(C)(C)Sc1c(CC(C)(C)C(=O)O)n(Cc2ccc(Cl)cc2)c2ccc(OCc3ccc4ccccc4n3)cc12 [QUIFLAPON]
- inhibition in vivo at 0.5 mg/kg (Rattus norvegicus [2]): 56%
- inhibition in vivo at 0.0025 mg/kg (Ovis aries): > 75%
- ED50 (Rattus norvegicus [4]): 0.15 mg/kg
- ED50 (Canis familiaris [5]): 0.5 µg/min/kg
- Inhibition [7]: 71%
- ED50 (Canis familiaris [10]): 1 µg/min/kg

SMILES: CC(c1cc2ccccc2s1)N(O)C(N)=O (stereo not given) [ZILEUTON]
- IC50 (Homo sapiens [8]): 2 µM

Further molecules by falling IC50 (Homo sapiens [3]), results first:

- IC50 (Homo sapiens [3]): 0.044 µM
- IC50 [6]: 1 µM
SMILES: N#Cc1cc(-c2ccoc2)c2ccc(OCc3ccc4ccc(C5(O)CCOCC5)cc4n3)cc2c1

- IC50 (Homo sapiens [3]): 0.005 µM
- IC50 (Homo sapiens [8]): 0.25 µM
- IC50 [11]: 0.35 µM
SMILES: N#Cc1cc(-c2ccoc2)c2ccc(OCc3ccnc(C4(O)CCOCC4)c3)cc2c1

- IC50 (Homo sapiens [3]): 0.0031 µM
- IC50 [6]: 0.08 µM
- IC50 (Homo sapiens [8]): 0.067 µM
SMILES: N#Cc1cc(-c2ccoc2)c2ccc(COc3cccc(C4(O)CC5COC(C4)O5)n3)cc2c1 (stereo not given)
